# Test results from ChEMBL document CHEMBL1649560, “Beta-lactamase-mediated beta-lactam resistance in Campylobacter species: prevalence of Cj0299 (bla OXA-61) and evidence for a novel beta-Lactamase in C. jejuni” (2009).
# Assays:
# Type in all cases: functional
# Campylobacter jejuni [1] = experiment: Antibacterial activity against Campylobacter jejuni by NCCLS agar doubling dilution method
# Method in brief: (§1)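 MICs by agar doubling dilution following the NCCLS (CLSI) Campylobacter Working Group procedure, applied to ampicillin- and amoxicillin-resistant isolates from UK chicken flocks (2000–2006). C. jejuni NCTC 11168 and C. coli NCTC 11366 served as control strains. Resistance was called at an ampicillin cutoff of 8 μg/ml. Other agents were judged against Enterobacteriaceae guidelines (BSAC, CLSI).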
# Campylobacter coli [2] = experiment: Antibacterial activity against Campylobacter coli by NCCLS agar doubling dilution method; method in brief: as §1
# Campylobacter jejuni [3] = experiment: Antibacterial activity against bla gene-positive and nitrocefin reaction-negative beta-lactamase harboring Campylobacter jejuni NCTC 11168 by NCCLS agar doubling dilution method
# Method in brief: (§2)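 MICs of β-lactams by agar doubling dilution following the NCCLS (CLSI) Campylobacter Working Group procedure, with C. jejuni NCTC 11168 and C. coli NCTC 11366 as controls. Isolates were from UK poultry flocks. β-Lactamase status was set by Cj0299 PCR (281-bp amplimer) and by a nitrocefin colour change of sonicated lysate within 5 min, or within 30 min on repeat.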
# Campylobacter jejuni [4] = experiment: Antibacterial activity against Campylobacter jejuni isolate P270 harboring blaOXA-61::cat gene by NCCLS agar doubling dilution method
# Campylobacter jejuni [5] = experiment: Antibacterial activity against bla gene-negative and nitrocefin reaction-negative beta-lactamase harboring Campylobacter jejuni isolate P835 by NCCLS agar doubling dilution method; method in brief: as §2
# Campylobacter jejuni [6] = experiment: Antibacterial activity against bla gene-negative and nitrocefin reaction-negative beta-lactamase harboring Campylobacter jejuni isolate P850 by NCCLS agar doubling dilution method; method in brief: as §2
# Campylobacter jejuni [7] = experiment: Antibacterial activity against bla gene-negative and nitrocefin reaction-negative beta-lactamase harboring Campylobacter jejuni isolate P1962 by NCCLS agar doubling dilution method; method in brief: as §2
# Campylobacter jejuni [8] = experiment: Antibacterial activity against bla gene-positive and nitrocefin reaction-positive beta-lactamase harboring Campylobacter jejuni isolate P285 by NCCLS agar doubling dilution method
# Method in brief: (§3)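 MICs by agar doubling dilution per the NCCLS (now CLSI) Campylobacter Working Group method. Isolates came from UK chicken flocks (feces, ceca or farm environment), 2000–2006. C. jejuni NCTC 11168 and C. coli NCTC 11366 served as control strains. The ampicillin resistance cutoff was 8 μg/ml; BSAC/CLSI Enterobacteriaceae guidelines were used for other agents.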
# Campylobacter jejuni [9] = experiment: Antibacterial activity against bla gene-positive and nitrocefin reaction-positive beta-lactamase harboring Campylobacter jejuni isolate P286 by NCCLS agar doubling dilution method; method in brief: as §3
# Campylobacter jejuni [10] = experiment: Antibacterial activity against bla gene-positive and nitrocefin reaction-positive beta-lactamase harboring Campylobacter jejuni isolate P305 by NCCLS agar doubling dilution method; method in brief: as §3
# Campylobacter jejuni [11] = experiment: Antibacterial activity against bla gene-positive and nitrocefin reaction-positive beta-lactamase harboring Campylobacter jejuni isolate P316 by NCCLS agar doubling dilution method; method in brief: as §3
# Campylobacter jejuni [12] = experiment: Antibacterial activity against bla gene-positive and nitrocefin reaction-positive beta-lactamase harboring Campylobacter jejuni isolate P338 by NCCLS agar doubling dilution method; method in brief: as §3
# Campylobacter jejuni [13] = experiment: Antibacterial activity against Campylobacter jejuni isolate P338 harboring blaOXA-61::cat gene by NCCLS agar doubling dilution method
# Method in brief: (§4)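 Agar doubling dilution MICs (NCCLS/CLSI Campylobacter Working Group method) against Cj0299-inactivated mutants. Mutants were made by transforming the C. jejuni isolate with pCI and selecting on Mueller-Hinton agar with 10 μg/ml chloramphenicol for 3–5 days. Chromosomal insertion was confirmed by PCR with Cj0299 and cat primers.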
# Campylobacter jejuni [14] = experiment: Antibacterial activity against bla gene-positive and nitrocefin reaction-positive beta-lactamase harboring Campylobacter jejuni isolate P790 by NCCLS agar doubling dilution method; method in brief: as §3
# Campylobacter jejuni [15] = experiment: Antibacterial activity against bla gene-positive and nitrocefin reaction-positive beta-lactamase harboring Campylobacter jejuni isolate P1093 by NCCLS agar doubling dilution method; method in brief: as §2
# Campylobacter jejuni [16] = experiment: Antibacterial activity against Campylobacter jejuni isolate P1093 harboring blaOXA-61::cat gene by NCCLS agar doubling dilution method; method in brief: as §4
# Campylobacter jejuni [17] = experiment: Antibacterial activity against bla gene-positive and nitrocefin reaction-positive beta-lactamase harboring Campylobacter jejuni isolate P1618 by NCCLS agar doubling dilution method; method in brief: as §2
# Campylobacter jejuni [18] = experiment: Antibacterial activity against bla gene-positive and nitrocefin reaction-positive beta-lactamase harboring Campylobacter jejuni isolate P1650 by NCCLS agar doubling dilution method; method in brief: as §2
# Campylobacter jejuni [19] = experiment: Antibacterial activity against bla gene-positive and nitrocefin reaction-positive beta-lactamase harboring Campylobacter jejuni isolate P1730 by NCCLS agar doubling dilution method; method in brief: as §3
# Campylobacter jejuni [20] = experiment: Antibacterial activity against bla gene-positive and nitrocefin reaction-negative beta-lactamase harboring Campylobacter jejuni isolate P1698 by NCCLS agar doubling dilution method; method in brief: as §2
# Campylobacter jejuni [21] = experiment: Antibacterial activity against bla gene-positive and nitrocefin reaction-negative beta-lactamase harboring Campylobacter jejuni isolate P1699 by NCCLS agar doubling dilution method; method in brief: as §2
# Campylobacter jejuni [22] = experiment: Antibacterial activity against bla gene-negative and nitrocefin reaction-positive beta-lactamase harboring Campylobacter jejuni isolate P843 by NCCLS agar doubling dilution method; method in brief: as §2
# Campylobacter jejuni [23] = experiment: Antibacterial activity against bla gene-negative and nitrocefin reaction-positive beta-lactamase harboring Campylobacter jejuni isolate P854 by NCCLS agar doubling dilution method; method in brief: as §2
# Campylobacter coli [24] = experiment: Antibacterial activity against bla gene-positive and nitrocefin reaction-positive beta-lactamase harboring Campylobacter coli isolate P321 by NCCLS agar doubling dilution method; method in brief: as §2
# Campylobacter coli [25] = experiment: Antibacterial activity against bla-positive and beta-lactamase-weakly positive Campylobacter coli isolate P1627 by NCCLS agar doubling dilution method; method in brief: as §3
# Campylobacter coli [26] = experiment: Antibacterial activity against bla gene-positive and nitrocefin reaction-positive beta-lactamase harboring Campylobacter coli isolate P1826 by NCCLS agar doubling dilution method; method in brief: as §2
smiles,measurement,setting,value
CO/N=C(\C(=O)N[C@@H]1C(=O)N2C(C(=O)O)=C(COC(C)=O)CS[C@H]12)c1csc(N)n1 [CEFOTAXIME],MIC50,Campylobacter jejuni [1],4 µg/mL
same,MIC90,Campylobacter jejuni [1],8 µg/mL
same,MIC50,Campylobacter coli [2],4 µg/mL
same,MIC90,Campylobacter coli [2],8 µg/mL
same,MIC,Campylobacter jejuni [3],2 µg/mL
same,MIC,Campylobacter jejuni [4],2 µg/mL
same,MIC,Campylobacter jejuni [5],4 µg/mL
same,MIC,Campylobacter jejuni [6],8 µg/mL
same,MIC,Campylobacter jejuni [7],1 µg/mL
same,MIC,Campylobacter jejuni [8],8 µg/mL
same,MIC,Campylobacter jejuni [9],8 µg/mL
same,MIC,Campylobacter jejuni [10],4 µg/mL
same,MIC,Campylobacter jejuni [11],4 µg/mL
same,MIC,Campylobacter jejuni [12],8 µg/mL
same,MIC,Campylobacter jejuni [13],8 µg/mL
same,MIC,Campylobacter jejuni [14],4 µg/mL
same,MIC,Campylobacter jejuni [15],8 µg/mL
same,MIC,Campylobacter jejuni [16],4 µg/mL
same,MIC,Campylobacter jejuni [17],16 µg/mL
same,MIC,Campylobacter jejuni [18],4 µg/mL
same,MIC,Campylobacter jejuni [19],4 µg/mL
same,MIC,Campylobacter jejuni [20],4 µg/mL
same,MIC,Campylobacter jejuni [21],4 µg/mL
same,MIC,Campylobacter jejuni [22],4 µg/mL
same,MIC,Campylobacter jejuni [23],4 µg/mL
same,MIC,Campylobacter coli [24],4 µg/mL
same,MIC,Campylobacter coli [25],4 µg/mL
same,MIC,Campylobacter coli [26],2 µg/mL
